Reference: ChEMBL document CHEMBL3244244, “Folate analogues altered in the C9-N10 bridge region: 11-thiohomofolic acid” (J Med Chem, 1979)
In brackets after ≈: the same amount, converted by molar mass. Activity calls are given as the source filed them. The rule behind the calls is not given here.

Legend:
Lacticaseibacillus casei [1] = assay: Antifolate activity against Lactobacillus casei ATCC 7469 assessed as growth inhibition; type: functional, organism-based
Enterococcus faecium [2] = assay: Antifolate activity against Streptococcus faecium ATCC 8043 assessed as growth inhibition; type: functional, organism-based; conditions: for IC50: read-out: I50
[3] = molecular target: Dihydrofolate reductase (Lactobacillus casei) (UniProt P00381); assay: Inhibition of Lactobacillus casei DHFR; conditions: Lacticaseibacillus casei
Chain of Dihydrofolate reductase (Lactobacillus casei) (P00381 whole entry): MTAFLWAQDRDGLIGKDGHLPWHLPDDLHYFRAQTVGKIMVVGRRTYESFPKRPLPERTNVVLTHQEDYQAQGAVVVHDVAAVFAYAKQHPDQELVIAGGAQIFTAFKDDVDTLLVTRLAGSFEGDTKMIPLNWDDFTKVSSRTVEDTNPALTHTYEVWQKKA

[4] = molecular target: Dihydrofolate reductase (Lactobacillus casei) (UniProt P00381); assay: Activity of Lactobacillus casei DHFR; conditions: Lacticaseibacillus casei
Outline: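 The 7,8-dihydro form of the test folate analogue replaced the natural substrate in the previously described L. casei DHFR assay medium.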

Enterococcus faecium [5] = assay: Antifolate activity against Streptococcus faecium ATCC 8043 assessed as growth inhibition at 1.6 ug/ml; type: functional, organism-based
Outline: (§1)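 Bacterial growth was run in each organism's own assay medium by earlier-reported methods, with test agent at 1.6 μg/mL.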

[6] = molecular target: T1, Thymidylate synthase (Lactobacillus casei) (UniProt P00469); assay: Inhibition of Lactobacillus casei thymidylate synthase; conditions: Lacticaseibacillus casei
T1 sequence (whole entry): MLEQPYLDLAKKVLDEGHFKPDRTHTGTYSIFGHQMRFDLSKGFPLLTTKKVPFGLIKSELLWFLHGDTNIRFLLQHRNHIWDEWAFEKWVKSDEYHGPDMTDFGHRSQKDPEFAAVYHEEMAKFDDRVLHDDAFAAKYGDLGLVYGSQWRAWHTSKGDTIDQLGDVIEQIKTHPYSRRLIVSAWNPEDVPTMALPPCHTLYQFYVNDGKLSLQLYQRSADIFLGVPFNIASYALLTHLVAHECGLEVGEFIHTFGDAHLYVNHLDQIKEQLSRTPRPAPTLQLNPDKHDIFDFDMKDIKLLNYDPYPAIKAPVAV

Lacticaseibacillus casei [7] = assay: Antifolate activity against Lactobacillus casei ATCC 7469 assessed as growth inhibition at 1.6 ug/ml; type: functional, organism-based; outline: as §1

Q: For `Nc1nc(=O)c2nc(CSc3ccc(C(=O)N[C@@H](CCC(=O)O)C(=O)O)cc3)cnc2[nH]1`, which “growth inhibition (GI)” value (Lacticaseibacillus casei [1]) is on record?
A: Active

Q: And the “growth inhibition (GI)” value (Enterococcus faecium [2])?
A: Active

Q: For `Nc1nc(=O)c2c([nH]1)NCC(CCNc1ccc(C(=O)N[C@@H](CCC(=O)O)C(=O)O)cc1)N2` (some centres not stated), which IC50 (Enterococcus faecium [2]) is on record?
A: 0.7 ng/mL (≈ 1.52 nM)

Q: How did the I50 (Lacticaseibacillus casei [1]) turn out when `Nc1nc(=O)c2c([nH]1)NCC(CCSc1ccc(C(=O)N[C@@H](CCC(=O)O)C(=O)O)cc1)N2` (some centres not stated) was run?
A: 8 ×10⁻⁷ g/ml

Q: And the IC50 (Enterococcus faecium [2])?
A: 1.2 ng/mL (≈ 2.52 nM)

Q: Which “growth inhibition (GI)” value (Lacticaseibacillus casei [1]) does the source give for `Nc1nc(=O)c2nc(COc3ccc(C(=O)N[C@@H](CCC(=O)O)C(=O)O)cc3)cnc2[nH]1` here?
A: Active

Q: What about the “growth inhibition (GI)” value (Enterococcus faecium [2]) of the same compound?
A: Active

Q: For `COC(=O)c1ccc(SCCc2cnc3nc(N)[nH]c(=O)c3n2)cc1`, which “growth inhibition (GI)” value (Lacticaseibacillus casei [1]) is on record?
A: inactive

Q: What about the “growth inhibition (GI)” value (Enterococcus faecium [2]) of the same compound?
A: inactive

Q: Which inhibition [3] does the source give for `Nc1nc(O)c2nc(CCSc3ccc(C(=O)N[C@@H](CCC(=O)O)C(=O)O)cc3)cnc2n1` here?
A: inactive

Q: What about the Activity [4] of the same compound?
A: inactive

Q: What about the “growth inhibition (GI)” value (Enterococcus faecium [5]) of the same compound?
A: inactive

Q: And the inhibition [6]?
A: inactive

Q: And the “growth inhibition (GI)” value (Lacticaseibacillus casei [7])?
A: inactive

Q: With `Nc1nc(=O)c2c([nH]1)NCC(CCSc1ccc(C(=O)N[C@@H](CCC(=O)O)C(=O)O)cc1)=N2` as the compound, how does the Activity [4] read?
A: Active

Q: Which results are given for `Nc1nc2ncc(CCSc3ccc(C(=O)O)cc3)nc2c(=O)[nH]1`?
A: growth inhibition (GI) (Lacticaseibacillus casei [1]): inactive; growth inhibition (GI) (Enterococcus faecium [2]): inactive
